Source: PubChem (several laboratories)
In the library only some 2.2% were active in any assay of this set; here they are far more common.
FLuc act counter: affects firefly luciferase, flagging false hits in luciferase stimulation screens. P08659. ATPlite luciferase biochemical, luminescence, 10 min; 0 = ATP-free wells, 1 = DMSO control. activation factor at 10 µM. 200,000 tested, under 10 active;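 active = luciferase activation factor, scaled between plate controls, of at least 2 with compound at 10 µM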
Target sequence (P08659 whole entry, looked up): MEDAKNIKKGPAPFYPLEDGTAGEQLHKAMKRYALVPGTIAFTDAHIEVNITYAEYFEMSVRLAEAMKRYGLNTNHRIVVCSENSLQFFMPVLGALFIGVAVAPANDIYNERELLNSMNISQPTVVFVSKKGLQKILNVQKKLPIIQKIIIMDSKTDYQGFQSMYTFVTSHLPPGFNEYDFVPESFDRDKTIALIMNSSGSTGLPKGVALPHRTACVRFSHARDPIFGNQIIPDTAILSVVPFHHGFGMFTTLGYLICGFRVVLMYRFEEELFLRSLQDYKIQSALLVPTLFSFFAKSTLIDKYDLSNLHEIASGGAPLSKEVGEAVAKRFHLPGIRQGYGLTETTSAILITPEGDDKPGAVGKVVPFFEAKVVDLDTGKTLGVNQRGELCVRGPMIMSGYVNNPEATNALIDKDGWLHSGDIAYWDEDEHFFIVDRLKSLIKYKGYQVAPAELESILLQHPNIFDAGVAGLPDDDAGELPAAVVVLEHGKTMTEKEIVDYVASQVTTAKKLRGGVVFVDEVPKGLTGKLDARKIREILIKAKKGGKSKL
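System: Luciferase/luciferin detection reagent, cell-free biochemical luciferase assay | Medium: PBS buffer for ATP | Dosing: Test compounds dosed from 2 mM stocks in 100% DMSO | Timing: 10 min at ambient temperature | Signal: Luminescence measurement of luciferase light output | Evaluation: Luciferase activation, seen as luminescence increase over controls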
FLuc inh counter: counter-screen for luciferase assay inhibitors: firefly luciferase inhibition; 200,000 tested, 1.5% active; AID 1006; inhibition, % at 10 µM; ATPLite firefly luciferase biochemical luminescence, 10 min; P08659;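 active = inhibition above about 50% when tested at 10 µM, limit read from the data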
PPC-1+TRAIL kill: kills PPC-1 cancer cells in the presence of TRAIL. PPC-1 cells + TRAIL, ATPLite viability luminescence. cell killing (% activity), % at 4 µM or 5 µM. 220,000 tested, 0.41% active;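 active = cell killing above 50% in the first pass at 4 µM, then a duplicate retest at 5 µM averaging 50% or more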;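 note: plate controls were cells with TRAIL plus DMSO for no effect and medium-only wells lacking cells for full effect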
HSP90 refold inh: HSP90 refolding inhibition in rabbit reticulocyte lysate. 290,000 tested, 0.91% active. inhibition, % at 5.6 µM. AID 1789. luciferase refolding luminescence, 3 h;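 active = inhibition above the screen-wide mean plus 3 SD, computed separately per campaign, cut at about 16% in these data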;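 note: 0% = DMSO wells and 100% = 60 µM geldanamycin wells; inhibitors lower the luminescence because luciferase stays unfolded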
C8 TRAIL sens: caspase-8 TRAIL sensitization; NB7+C8 cells + TRAIL, ATPlite viability luminescence; AID 624354; inhibition (viability loss, TRAIL sensitization), % at 10 µM; 360,000 tested, 1% active;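 active = compounds causing at least 50% loss of cell viability in the single-dose screen, relative to plate controls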
STAT3 blocker: inhibitors of IL-6 induced STAT3 signaling | U3A cells, IL-6 STAT3-luciferase reporter, luminescence; host cell line lacks STAT1 | inhibition, % at 5.5 µM | 190,000 tested, 0.89% active | AID 862;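 active = inhibition above the mean inhibition across all screened compounds plus 3 SD, cut at about 44% in these data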;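 note: 0% = DMSO only wells and 100% = 100 µM nifuroxazide control wells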
HSP90 inh confirm: confirmation of HSP90 inhibitors. rabbit reticulocyte lysate, luciferase refolding luminescence, 3 h. AID 1846. shares compounds with HSP90 refold inh. inhibition, % at 5.9 µM. 2,300 tested, 64% active; in the data active = inhibition above about 18%;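 note: 0% = vehicle wells and 100% = reference inhibitor wells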
FLuc counter: counter-screen for HSP90 inhibitors: inhibitors of firefly luciferase | inhibition, % at 5.9 µM | 2,300 tested, 48% active | purified native firefly luciferase, luminescence | shares compounds with HSP90 refold inh | AID 1847;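 active = inhibition above the mean inhibition of all tested sample wells plus 3 SD, cut at about 10% in these data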;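 note: 0% = DMSO with luciferase and 100% = wells lacking luciferase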
Starred values were filed as active, the others as inactive.

Results for O=C(O)C1=C[C@H](c2coc3ccccc3c2=O)C[C@H](OCc2ccc(CO)cc2)O1 ?
FLuc act counter: 1.1; FLuc inh counter: -8; PPC-1+TRAIL kill: 2; HSP90 refold inh: 7; C8 TRAIL sens: 8

Results for Cc1ccc(-c2nc(-c3ccccn3)no2)cc1[N+](=O)[O-] ?
PPC-1+TRAIL kill: 34; HSP90 refold inh: 30*; C8 TRAIL sens: 52*; HSP90 inh confirm: 58*; FLuc counter: 52*

Results for COc1ccccc1NC(=O)O/N=C(\N)c1ccccc1 ?
PPC-1+TRAIL kill: 9; HSP90 refold inh: 17*; C8 TRAIL sens: -18; HSP90 inh confirm: -1; FLuc counter: -13

What do the screens show for `COc1ccc(CCNC(=O)c2cc(-c3cc(Cl)cc(Cl)c3)oc2C)cc1`?
FLuc act counter: 1.1; FLuc inh counter: -5; PPC-1+TRAIL kill: -3; HSP90 refold inh: 19*; C8 TRAIL sens: 1; STAT3 blocker: -10; HSP90 inh confirm: 6; FLuc counter: -4

How did Cc1cc2ccccc2c(=O)n1CC(=O)NCC(=O)N(C)C1CCCCC1 do in these assays?
FLuc act counter: 1; FLuc inh counter: -3; PPC-1+TRAIL kill: -1; HSP90 refold inh: 28*; C8 TRAIL sens: -8; STAT3 blocker: -9; HSP90 inh confirm: -7; FLuc counter: -10

What do the screens show for `CC(C)Sc1nc(SCC(=O)NCc2ccco2)c2c3c(sc2n1)COC(C)(C)C3`?
FLuc act counter: 0.9; FLuc inh counter: 7; PPC-1+TRAIL kill: 12; HSP90 refold inh: 21*; C8 TRAIL sens: 11; STAT3 blocker: -15; HSP90 inh confirm: 36*; FLuc counter: 1

Results for COc1ccccc1OCC(=O)Nc1ccccn1 ?
FLuc act counter: 0.3; FLuc inh counter: 71*; PPC-1+TRAIL kill: 41; HSP90 refold inh: 70*; C8 TRAIL sens: 26; STAT3 blocker: 16; HSP90 inh confirm: 20*; FLuc counter: 3

How did COc1ccc(/C=N/Nc2nc(C(=O)O)cs2)cc1 do in these assays?
HSP90 refold inh: 66*; C8 TRAIL sens: -3; HSP90 inh confirm: 90*; FLuc counter: 74*

How did COc1cccc(NC(=O)c2ccc(-n3cnnn3)cc2)c1 do in these assays?
HSP90 refold inh: -1; C8 TRAIL sens: 28

What do the screens show for `CCOc1ccccc1NC(=O)CCC(=O)Nc1ccccc1OCC`?
FLuc act counter: 1; FLuc inh counter: 1; PPC-1+TRAIL kill: 17; HSP90 refold inh: -1; C8 TRAIL sens: -12; STAT3 blocker: 4

Results for O=C(C1CC(=O)N(c2ccc(Cl)cc2)C1)N1CCC(c2nc3ccccc3[nH]2)CC1 (stereo unspecified) ?
C8 TRAIL sens: 21

How did O=C(Nc1cccc(-c2nc3ncccc3o2)c1)c1sc2ccccc2c1Cl do in these assays?
FLuc act counter: 1; FLuc inh counter: 4; PPC-1+TRAIL kill: 29; HSP90 refold inh: 20*; C8 TRAIL sens: -8; STAT3 blocker: 12; HSP90 inh confirm: -6; FLuc counter: -16

Results for c1ccc2sc(NCC3CCCO3)nc2c1 (stereo unspecified) ?
FLuc act counter: 0.7; FLuc inh counter: 25; PPC-1+TRAIL kill: 22; HSP90 refold inh: 0; C8 TRAIL sens: 10; STAT3 blocker: -2

Results for C#CCOCCOCCOCCNc1nc(N2CCN(C(=O)[C@H](Cc3ccc(O)cc3)n3cc([C@@H](N)C(C)CC)nn3)CC2)nc(N2CCN(C(=O)[C@H](CCCCN)n3cc([C@@H](N)CO)nn3)CC2)n1 (stereo partly specified) ?
FLuc act counter: 1.1; FLuc inh counter: -7; PPC-1+TRAIL kill: 6; HSP90 refold inh: 21*; C8 TRAIL sens: -15; HSP90 inh confirm: -2; FLuc counter: -5

What do the screens show for `Cn1c(O)c(N=NC(=O)CNC(=O)c2cccnc2)c2ccccc21`?
HSP90 refold inh: 3; C8 TRAIL sens: -32

How did CC(C)CCNS(=O)(=O)c1cc2c3c(c1)CCN3C(=O)CC2 do in these assays?
HSP90 refold inh: -3; C8 TRAIL sens: -4

What do the screens show for `CC(=O)COC(=O)c1ccc2noc(-c3ccccc3)c2c1`?
HSP90 refold inh: 20*; C8 TRAIL sens: 8; HSP90 inh confirm: 5; FLuc counter: -12

Results for CCc1ccc2oc(-c3ccc(OC)cc3)cc(=Nc3c(C)n(C)n(-c4ccccc4)c3=O)c2c1 ?
FLuc act counter: 0.7; FLuc inh counter: 32; PPC-1+TRAIL kill: 45; HSP90 refold inh: 11; C8 TRAIL sens: 20; STAT3 blocker: 1

How did CCOC(=O)c1sc(NC(=O)CCN2C(=O)C3CCCCC3C2=O)cc1C (stereo unspecified) do in these assays?
C8 TRAIL sens: -1

Results for N#CC1=CC2CN(Cc3ccccc3)C1C1C(=O)N(c3ccccc3)C(=O)C21 (stereo unspecified) ?
C8 TRAIL sens: 19

What do the screens show for `CCCC(=O)Nc1sc2c(c1C(=O)Nc1ccccn1)CCCC2`?
FLuc act counter: 1; FLuc inh counter: -4; PPC-1+TRAIL kill: 23; HSP90 refold inh: 2; C8 TRAIL sens: -3; STAT3 blocker: 10

What do the screens show for `C#CCOCCOCCOCCNc1nc(N2CCN(C(=O)[C@H](Cc3ccc(O)cc3)n3cc([C@@H](N)C(C)CC)nn3)CC2)nc(N2CCN(C(=O)[C@H](CCCCN)n3cc([C@@H](N)CC(C)C)nn3)CC2)n1` (stereo partly specified)?
FLuc act counter: 1; FLuc inh counter: -4; PPC-1+TRAIL kill: -5; HSP90 refold inh: -1

How did O=C(Nc1ccc2c(c1)OCO2)Nc1cnccn1 do in these assays?
FLuc act counter: 0.9; FLuc inh counter: 8; PPC-1+TRAIL kill: 13; HSP90 refold inh: 0; C8 TRAIL sens: 9; STAT3 blocker: 16

Results for CNC(=S)N/N=C/c1ccc(-c2ccc(Cl)c([N+](=O)[O-])c2)o1 ?
FLuc act counter: 1.1; FLuc inh counter: -6; PPC-1+TRAIL kill: -4; HSP90 refold inh: 5; C8 TRAIL sens: 0; STAT3 blocker: 16

How did COc1ccc(C(C[N+](=O)[O-])c2c(C)[nH]n(-c3ccccc3)c2=O)cc1 (stereo unspecified) do in these assays?
HSP90 refold inh: 26*; C8 TRAIL sens: -18; HSP90 inh confirm: 50*; FLuc counter: -9

How did CCOC(=O)c1sc(N/N=C/c2ccccc2)nc1C do in these assays?
FLuc act counter: 0.8; FLuc inh counter: 16; PPC-1+TRAIL kill: 24; HSP90 refold inh: -5; C8 TRAIL sens: -1; STAT3 blocker: -11

Results for Cn1c2ccccc2c(=O)c2c(=O)n(-c3ccc(F)cc3)c(-c3cccs3)nc21 ?
PPC-1+TRAIL kill: -9; HSP90 refold inh: -1; C8 TRAIL sens: -2

Results for O=C(CCc1ccccc1)NC(=S)Nc1cccc(C(=O)O)c1 ?
HSP90 refold inh: 33*; C8 TRAIL sens: 2; HSP90 inh confirm: 41*; FLuc counter: 23*

How did CCCc1ccc(OCc2ccc(C(=O)O)o2)c(OC)c1 do in these assays?
FLuc act counter: 0.9; FLuc inh counter: 6; PPC-1+TRAIL kill: 15; HSP90 refold inh: 81*; C8 TRAIL sens: -2; STAT3 blocker: 9; HSP90 inh confirm: 82*; FLuc counter: 41*

What do the screens show for `CC(C)(C)c1cc(NC(=O)c2ccco2)no1`?
HSP90 refold inh: 19*; C8 TRAIL sens: 43; HSP90 inh confirm: 31*; FLuc counter: 12*

Results for CC(=O)Nc1cnc(NC(=O)c2cccc(F)c2)cc1C ?
FLuc act counter: 0.9; FLuc inh counter: 11; PPC-1+TRAIL kill: 37; HSP90 refold inh: 2; C8 TRAIL sens: -6; STAT3 blocker: -5
